Reference: ChEMBL document CHEMBL2321767, “Synthesis and anticonvulsant activity of bioisosteres of trimethadione, N-derivative-1,2,3-oxathiazolidine-4-one-2,2-dioxides from α-hydroxyamides” (Bioorg Med Chem, 2013)
The source made the active and inactive calls.

What was measured:
Mus musculus [1] = experiment: Toxicity against Swiss albino mouse assessed as mortality at 30 to 100 mg/kg, ip; assay type: organism-based; parameters: dose 30-100 mg/kg, route intraperitoneal; settings: in vivo
Summary of the method: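 Adult male Swiss albino mice (18–25 g; 12 h light/dark cycle, free food and water) were dosed ip at 30 and 100 mg/kg in 30% PEG 400 and 10% water, 0.01 mL/g body weight. Testing was at 0.5 and 4 h in the MES, scPTZ and RotoRod assays, with deaths recorded during these assays.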

Mus musculus [2] = experiment: Anticonvulsant activity in ip dosed Swiss albino mouse assessed as time of maximal protection against maximal electric shock-induced tonic-clonic seizures; assay type: functional
Summary of the method: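 Ip-dosed male Swiss albino mice (vehicle 30% PEG 400/10% water) tested in the MES test (ear-clip electroshock, endpoint abolition of hind-limb tonic extension) at several times after dosing. The maximal time effect is the time of peak protection.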

Mus musculus [3] = experiment: Anticonvulsant activity in ip dosed Swiss albino mouse assessed as protection against maximal electric shock-induced tonic-clonic seizures measured up to 4 hrs; assay type: functional
Summary of the method: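 Male Swiss albino mice given test substances ip in 30% PEG 400/10% water. Various doses, each group of six mice, tested by MES at the maximal time effect. Protection means no hind-limb tonic extension after ear-clip electroshock. ED50 and 95% confidence intervals computed by the Litchfield–Wilcoxon method.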

Mus musculus [4] = experiment: Neurotoxicity against Swiss albino mouse at 100 mg/kg, ip measured after 4 hrs by rotarod test; assay type: toxicity, organism-based; parameters: dose 100 mg/kg, route intraperitoneal; settings: in vivo
Summary of the method: (§1)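 Male Swiss albino mice (18–25 g) dosed ip at 30 or 100 mg/kg in 30% PEG 400/10% water. Minimal neurotoxicity checked on the rotarod 0.5 and 4 h after dosing, as failure to keep balance on the rotating rod. Reported as affected/tested, 5 mice per group.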

Mus musculus [5] = experiment: Neurotoxicity against Swiss albino mouse at 30 mg/kg, ip measured after 4 hrs by rotarod test; assay type: toxicity, organism-based; parameters: dose 30 mg/kg, route intraperitoneal; settings: in vivo; summary of the method: as §1
Mus musculus [6] = experiment: Anticonvulsant activity in Swiss albino mouse assessed as protection against maximal electric shock-induced tonic-clonic seizures at 30 mg/kg, ip measured after 0.5 hrs relative to control; assay type: functional, organism-based; parameters: dose 30 mg/kg
Summary of the method: (§2)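 Adult male Swiss albino mice (18–25 g) dosed ip with 30 or 100 mg/kg in 30% PEG 400/10% water, 0.01 mL/g. MES tested 0.5 and 4 h later: electroshock via ear clips. Protection means no hind-limb tonic extension. Result reported as mice protected out of mice tested (3 per group).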

Mus musculus [7] = experiment: Anticonvulsant activity in Swiss albino mouse assessed as protection against maximal electric shock-induced tonic-clonic seizures at 100 mg/kg, ip measured after 0.5 hrs relative to control; assay type: functional; summary of the method: as §2
Mus musculus [8] = experiment: Anticonvulsant activity in Swiss albino mouse assessed as protection against maximal electric shock-induced tonic-clonic seizures at 30 mg/kg, ip measured after 4 hrs relative to control; assay type: functional; summary of the method: as §2
Mus musculus [9] = experiment: Anticonvulsant activity in Swiss albino mouse assessed as protection against maximal electric shock-induced tonic-clonic seizures at 100 mg/kg, ip measured after 4 hrs relative to control; assay type: functional, organism-based; parameters: dose 100 mg/kg; summary of the method: as §2
Mus musculus [10] = experiment: Anticonvulsant activity in Swiss albino mouse assessed as protection against scPTZ-induced tonic-clonic seizures at 30 mg/kg, ip measured after 0.5 hrs relative to control; assay type: functional, organism-based; parameters: dose 30 mg/kg
Summary of the method: (§3)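 Adult male Swiss albino mice (18–25 g) given test substance ip at 30 or 100 mg/kg in 30% PEG 400/10% water. At 0.5 or 4 h, PTZ 85 mg/kg sc (0.5% in 0.9% saline) into the posterior midline. Mice observed 30 min. Protection means no threshold seizure, i.e. no clonic spasm lasting ≥5 s. Scored as protected/tested, 2 mice per group.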

Mus musculus [11] = experiment: Anticonvulsant activity in Swiss albino mouse assessed as protection against scPTZ-induced tonic-clonic seizures at 100 mg/kg, ip measured after 0.5 hrs relative to control; assay type: functional, organism-based; parameters: dose 100 mg/kg; summary of the method: as §3
Mus musculus [12] = experiment: Anticonvulsant activity in Swiss albino mouse assessed as protection against scPTZ-induced tonic-clonic seizures at 30 mg/kg, ip measured after 4 hrs relative to control; assay type: functional, organism-based; parameters: dose 30 mg/kg; summary of the method: as §3
Mus musculus [13] = experiment: Anticonvulsant activity in Swiss albino mouse assessed as protection against scPTZ-induced tonic-clonic seizures at 100 mg/kg, ip measured after 4 hrs relative to control; assay type: functional, organism-based; parameters: dose 100 mg/kg; summary of the method: as §3
Mus musculus [14] = experiment: Neurotoxicity against Swiss albino mouse at 30 mg/kg, ip measured after 0.5 hrs by rotarod test; assay type: toxicity, organism-based; parameters: dose 30 mg/kg, route intraperitoneal; settings: in vivo; summary of the method: as §1
Mus musculus [15] = experiment: Neurotoxicity against Swiss albino mouse at 100 mg/kg, ip measured after 0.5 hrs by rotarod test; assay type: toxicity, organism-based; parameters: dose 100 mg/kg, route intraperitoneal; settings: in vivo; summary of the method: as §1
Mus musculus [16] = species on record: Mus musculus; experiment: Ratio of trimathadione ED50 to compound ED50 for protection against maximal electric shock-induced tonic-clonic seizures in Swiss albino mouse; assay type: functional
Mus musculus [17] = species on record: Mus musculus; experiment: Ratio of valproic acid ED50 to compound ED50 for protection against maximal electric shock-induced tonic-clonic seizures in Swiss albino mouse; assay type: functional
Mus musculus [18] = species on record: Mus musculus; experiment: Ratio of phenytoin ED50 to compound ED50 for protection against maximal electric shock-induced tonic-clonic seizures in Swiss albino mouse; assay type: functional

CC1(C)OS(=O)(=O)N(CCc2ccccc2)C1=O
Activity (Mus musculus [1]): Non-toxic
Time (Mus musculus [2]): 2 h
ED50 (Mus musculus [3]): 91.1 mg/kg
Activity (Mus musculus [4]): Non-toxic
Activity (Mus musculus [5]): Non-toxic
Activity (Mus musculus [6]): Active
Activity (Mus musculus [7]): Active
Activity (Mus musculus [8]): Active
Activity (Mus musculus [9]): Active
Activity (Mus musculus [10]): Active
Activity (Mus musculus [11]): Active
Activity (Mus musculus [12]): inactive
Activity (Mus musculus [13]): Active
Activity (Mus musculus [14]): Non-toxic
Activity (Mus musculus [15]): Non-toxic

CC1(C)OS(=O)(=O)N(Cc2ccccc2)C1=O
Activity (Mus musculus [1]): Non-toxic
Ratio ED50 (Mus musculus [16]): 40
Ratio ED50 (Mus musculus [17]): 19
Time (Mus musculus [2]): 4 h
ED50 (Mus musculus [3]): 15.1 mg/kg
Activity (Mus musculus [4]): Non-toxic
Activity (Mus musculus [5]): Non-toxic
Activity (Mus musculus [6]): Active
Activity (Mus musculus [7]): Active
Activity (Mus musculus [8]; route intraperitoneal): 100%
Activity (Mus musculus [9]): Active
Activity (Mus musculus [10]): inactive
Activity (Mus musculus [11]): Active
Activity (Mus musculus [12]): inactive
Activity (Mus musculus [13]): inactive
Activity (Mus musculus [14]): Non-toxic
Activity (Mus musculus [15]): Non-toxic

CC(C)(O)C(=O)NCCc1ccccc1
Activity (Mus musculus [1]): Non-toxic
Time (Mus musculus [2]): 1 h
ED50 (Mus musculus [3]): 53.9 mg/kg
Activity (Mus musculus [4]): Non-toxic
Activity (Mus musculus [5]): Non-toxic
Activity (Mus musculus [6]): Active
Activity (Mus musculus [7]; route intraperitoneal): 100%
Activity (Mus musculus [8]): Active
Activity (Mus musculus [9]): Active
Activity (Mus musculus [10]): inactive
Activity (Mus musculus [11]): Active
Activity (Mus musculus [12]): inactive
Activity (Mus musculus [13]): Active
Activity (Mus musculus [14]): Non-toxic
Activity (Mus musculus [15]): Non-toxic

O=C1NC(=O)C(c2ccccc2)(c2ccccc2)N1 [PHENYTOIN]
Time (Mus musculus [2]): 1 h
ED50 (Mus musculus [3]): 5.54 mg/kg

CCCNC(=O)C(C)(C)O
Activity (Mus musculus [1]): Non-toxic
Activity (Mus musculus [4]): Non-toxic
Activity (Mus musculus [5]): Non-toxic
Activity (Mus musculus [6]): Active
Activity (Mus musculus [7]): Active
Activity (Mus musculus [8]; route intraperitoneal): 100%
Activity (Mus musculus [9]): inactive
Activity (Mus musculus [10]): inactive
Activity (Mus musculus [11]): inactive
Activity (Mus musculus [12]): inactive
Activity (Mus musculus [13]): inactive
Activity (Mus musculus [14]): Non-toxic
Activity (Mus musculus [15]): Non-toxic

CCCCNC(=O)C(C)(C)O
Activity (Mus musculus [1]): Non-toxic
Time (Mus musculus [2]): 6 h
ED50 (Mus musculus [3]): 44.6 mg/kg
Activity (Mus musculus [4]): Non-toxic
Activity (Mus musculus [5]): Non-toxic
Activity (Mus musculus [6]): inactive
Activity (Mus musculus [7]; route intraperitoneal): 100%
Activity (Mus musculus [8]): Active
Activity (Mus musculus [9]): Active
Activity (Mus musculus [10]): Active
Activity (Mus musculus [11]): inactive
Activity (Mus musculus [12]): Active
Activity (Mus musculus [13]): Active
Activity (Mus musculus [14]): Non-toxic
Activity (Mus musculus [15]): Non-toxic

CCCN1C(=O)C(C)(C)OS1(=O)=O
Activity (Mus musculus [1]): Non-toxic
Activity (Mus musculus [4]): Non-toxic
Activity (Mus musculus [5]): Non-toxic
Activity (Mus musculus [6]): Active
Activity (Mus musculus [7]): Active
Activity (Mus musculus [8]): inactive
Activity (Mus musculus [9]): Active
Activity (Mus musculus [10]): inactive
Activity (Mus musculus [11]): inactive
Activity (Mus musculus [12]): inactive
Activity (Mus musculus [13]): inactive
Activity (Mus musculus [14]): Non-toxic
Activity (Mus musculus [15]): Non-toxic

CCCCNC(=O)C(O)(c1ccccc1)c1ccccc1
Activity (Mus musculus [1]): Non-toxic
Activity (Mus musculus [4]): Non-toxic
Activity (Mus musculus [5]): Non-toxic
Activity (Mus musculus [6]): Active
Activity (Mus musculus [7]; route intraperitoneal): 100%
Activity (Mus musculus [8]; route intraperitoneal): 100%
Activity (Mus musculus [9]): Active
Activity (Mus musculus [10]): inactive
Activity (Mus musculus [11]): inactive
Activity (Mus musculus [12]): inactive
Activity (Mus musculus [13]): inactive
Activity (Mus musculus [14]): Non-toxic
Activity (Mus musculus [15]): Non-toxic

CCCCN1C(=O)C(C)(C)OS1(=O)=O
Activity (Mus musculus [1]): Non-toxic
Ratio ED50 (Mus musculus [18]): 90
Ratio ED50 (Mus musculus [16]): 10000
Ratio ED50 (Mus musculus [17]): 4700
Time (Mus musculus [2]): 2 h
ED50 (Mus musculus [3]): 0.06 mg/kg
Activity (Mus musculus [4]): Non-toxic
Activity (Mus musculus [5]): Non-toxic
Activity (Mus musculus [6]): Active
Activity (Mus musculus [7]): inactive
Activity (Mus musculus [8]): Active
Activity (Mus musculus [9]): Active
Activity (Mus musculus [10]): Active
Activity (Mus musculus [11]): inactive
Activity (Mus musculus [12]): Active
Activity (Mus musculus [13]): Active
Activity (Mus musculus [14]): Non-toxic
Activity (Mus musculus [15]): Non-toxic

CC(C)(O)C(=O)NCc1ccccc1
Activity (Mus musculus [1]): Non-toxic
Ratio ED50 (Mus musculus [17]): 30
Time (Mus musculus [2]): 0.25 h
ED50 (Mus musculus [3]): 9.1 mg/kg
Activity (Mus musculus [4]): Non-toxic
Activity (Mus musculus [5]): Non-toxic
Activity (Mus musculus [6]): Active
Activity (Mus musculus [7]; route intraperitoneal): 100%
Activity (Mus musculus [8]): Active
Activity (Mus musculus [9]): inactive
Activity (Mus musculus [10]): Active
Activity (Mus musculus [11]): Active
Activity (Mus musculus [12]): inactive
Activity (Mus musculus [13]): Active
Activity (Mus musculus [14]): Non-toxic
Activity (Mus musculus [15]): Non-toxic

CC(C)(O)C(=O)NC1CCCCC1
Activity (Mus musculus [1]): Non-toxic
Time (Mus musculus [2]): 0.5 h
ED50 (Mus musculus [3]): 25.2 mg/kg
Activity (Mus musculus [4]): Non-toxic
Activity (Mus musculus [5]): Non-toxic
Activity (Mus musculus [6]): Active
Activity (Mus musculus [7]; route intraperitoneal): 100%
Activity (Mus musculus [8]; route intraperitoneal): 100%
Activity (Mus musculus [9]): Active
Activity (Mus musculus [10]): inactive
Activity (Mus musculus [11]): inactive
Activity (Mus musculus [12]): inactive
Activity (Mus musculus [13]): inactive
Activity (Mus musculus [14]): Non-toxic
Activity (Mus musculus [15]): Non-toxic

CN1C(=O)OC(C)(C)C1=O [TRIMETHADIONE]
Time (Mus musculus [2]): 0.5 h
ED50 (Mus musculus [3]): 627 mg/kg
